Test results as given in PMC4780725 (Drug Design, Development and Therapy, 2016).

Assays:
[1] = system: SGC-7901 cells; test: MTT cell viability assay, SGC-7901; format: cell-based, human; conditions: read-out: IC50 values of compounds on cells, SGC-7901, 72 hours, SGC-7901 gastric cancer cells
In short: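 SGC-7901 cells were seeded at ~5,000/well and exposed 72 h to test compound at 0.096, 0.48, 2.4, 12 and 60 µM. MTT was added for 4 h, formazan dissolved in DMSO and absorbance read at 490 nm. Inhibition ratio = (1 − A treated/A DMSO control) × 100%. IC50, the concentration giving 50% inhibition of proliferation, was calculated by curve fitting.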

[2] = system: GES-1 cells; test: MTT cell viability assay, GES-1 normal gastric mucosa epithelial cells; format: cell-based; conditions: Homo sapiens, GES1, 72 h, read-out: IC50 values of compounds on cells, GES-1
In short: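 GES-1 cells were grown in RPMI-1640 with 10% FBS at 37°C and 5% CO2, seeded at ~5,000 cells/well, then exposed for 72 h to 0.096, 0.48, 2.4, 12 and 60 µM compound. MTT was added for 4 h, formazan dissolved in DMSO, and absorbance read at 490 nm. Inhibition was calculated against the DMSO control, and IC50 is the concentration giving 50% inhibition. At least three independent experiments were run.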

[3] = system: p65 nuclear translocation in SGC-7901 cells; test: p65 nuclear translocation, Western blot of nuclear extracts, SGC-7901; format: cell-based, human; conditions: SGC-7901, pretreatment 60 minutes, TNF-α 1 ng/mL 60 minutes
In short: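 SGC-7901 cells were pretreated for 60 min with test compound (10 or 20 µM), a reference NF-κB inhibitor or DMSO, then stimulated with TNF-α at 1 ng/mL for 60 min. Cells were trypsinized and washed thrice in ice-cold PBS. Cytoplasmic extract came from Buffer A (10 min on ice) plus Buffer B (1 min) and a 16,000× g spin for 5 min; nuclear extract from the pellet in Buffer C for 40 min on ice. Nuclear p65 was normalized to Lamin B and cytoplasmic p65 to GAPDH.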

[4] = system: p65 nuclear translocation in BGC-823 cells; test: p65 nuclear translocation, immunofluorescence, BGC-823; format: cell-based, human; conditions: BGC-823, 20 µM, 60 minutes before TNF-α
In short: (§1)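 Cells were pretreated 60 min with DMSO, test compound (20 µM) or a reference NF-κB inhibitor (20 µM), then stimulated with TNF-α 1 ng/mL for 60 min. After an ice-cold PBS wash, cells were fixed 10 min at room temperature and blocked 1 h. They were incubated overnight at 4°C with rabbit anti-p65, then anti-rabbit Cy3 for 1 h in the dark, and DAPI for 5 min. Fluorescence microscopy at 20×10; p65 red and nuclei blue in merged images.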

[5] = Stability in phosphate buffer by UV-visible absorption spectra; format: physicochemical; conditions: phosphate buffer pH 7.4, 250 to 600 nm, every 5 minutes for more than 25 minutes
In short: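 Test compound was dissolved and diluted in DMSO, then mixed into phosphate buffer at pH 7.4. Optical density from 250 to 600 nm was recorded every 5 min for more than 25 min.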

[6] = system: SGC-7901 or BGC-823 cells; test: Clonogenic assay; format: cell-based, human; conditions: 5 µM, 24 hours treatment, then 7 days in fresh medium
In short: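 SGC-7901 or BGC-823 cells were exposed to test compound (2.5 or 5 µM) or DMSO for 24 h. The medium was then replaced with fresh medium and colonies grew for 7 days before crystal violet staining and photography.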

[7] = system: SGC-7901 and BGC-823 cells; test: Matrigel invasion assay; format: cell-based, human; conditions: 24 hours; Da0324 5 or 10 µM, curcumin 10 µM
In short: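 Transwell inserts were coated with Matrigel and air-dried for 2 h at room temperature. Cells at 1×10^6 cells/mL in serum-free RPMI-1640 with compound or DMSO were placed in the upper chamber, with RPMI-1640 plus 10% FBS below, for 24 h at 37°C. Cells on the lower surface were fixed, crystal violet-stained and counted by light microscopy as the mean of three fields, from three separate treatments.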

[8] = system: SGC-7901 or BGC-823 cells; test: Cell cycle analysis by flow cytometry; format: cell-based, human; conditions: 24 hours
In short: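 Cells in RPMI-1640 with 10% FBS were exposed for 24 h to test compound (5 or 10 µM, or 20 µM for the reference) or DMSO. All cells were collected by trypsinization, PBS-washed, fixed in 75% ethanol for 1 h at −20°C, washed, and stained with PI for 15 min at 4°C in the dark. G0/G1, S and G2/M fractions were measured by FACS, from three separate treatments.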

[9] = system: NF-κB activation induced by TNF-α in SGC-7901 cells; test: Western blot of TNF-α-induced NF-κB activation; format: cell-based, human; conditions: SGC-7901, 10 µM, 60 minutes pretreatment, TNF-α 1 ng/mL 15 minutes
In short: (§2)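 SGC-7901 or BGC-823 cells were pretreated 60 min with DMSO, test compound (5, 10 or 20 µM) or a reference NF-κB inhibitor (20 µM), then stimulated with TNF-α 1 ng/mL for 15 min. Whole-cell lysates were cleared at 12,000× g, 4°C, 10 min, and equal protein run on SDS-PAGE. Blots were probed overnight for p-IKK, IκB-α and p-IκB-α, then with HRP secondaries 1 h at 37°C. Densitometry normalised to IKK and GAPDH, respectively.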

[10] = system: NF-κB activation induced by TNF-α in BGC-823 cells; test: Western blot of TNF-α-induced NF-κB activation; format: cell-based, human; conditions: BGC-823, 10 µM, 60 minutes pretreatment, TNF-α 1 ng/mL 15 minutes
In short: as §2

[11] = system: p65 nuclear translocation in SGC-7901 cells; test: p65 nuclear translocation, immunofluorescence, SGC-7901; format: cell-based, human; conditions: SGC-7901, 20 µM, 1 hour before TNF-α
In short: as §1

[12] = system: SGC-7901 or BGC-823 cells; test: Apoptosis by Annexin-V/PI flow cytometry; format: cell-based, human; conditions: 10 or 20 µM, 24 hours
In short: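 SGC-7901 or BGC-823 cells in RPMI-1640 with 10% FBS at 37°C, 5% CO2, were treated 24 h with test compound (10 or 20 µM), a reference compound (20 µM) or DMSO. Cells were collected, washed twice in PBS, then stained with Annexin-V for 10 min in the dark and with PI for 5 min, and analysed by FACS. Annexin+/PI− cells were scored early apoptotic and Annexin+/PI+ late apoptotic/dead; three separate treatments.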

[13] = system: caspase 3, bcl-2, bax in SGC-7901 cells; test: Western blot of apoptosis-related proteins, SGC-7901; format: cell-based, human; conditions: SGC-7901, 10 µM, 24 hours
In short: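 SGC-7901 cells were exposed 24 h to DMSO, test compound (5, 10 or 20 µM) or a reference compound (20 µM). Lysates were cleared at 12,000× g, 4°C, and equal protein separated by SDS-PAGE. Blots were probed overnight for caspase 3, cleaved caspase 3, bax and bcl-2, with GAPDH as loading control. Bands were quantified by densitometry.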

SMILES | IC50 [1] [µM] | IC50 [2] [µM] | Nuclear p65 after TNF-α stimulation [3] | p65 nuclear translocation induced by TNF-α [4] | Absorption intensity of the spectrum in phosphate buffer (degradation) [5] | Colony formation [6] | Invasion through Matrigel [7] | Cells arrested in the G2/M phase ([8]; 20 µM) | Phosphorylation of IKK and IκB-α stimulated by TNF-α [9] | Expression of p-IKK and p-IκB-α stimulated by TNF-α [10] | p65 red fluorescence in cell nuclei after TNF-α [11] | Cells arrested in the G2/M phase ([8]; 10 µM) [%] | Number of early- and late-period apoptotic cells [12] | Caspase 3 level and cleavage [13]
Cc1ccc2nc(NCCN)c3ncc(C)n3c2c1 [BMS345541, reference compound] | 7.8 ± 1.8 | 9.8 ± 2.5 | did not significantly increase | could inhibit the p65 nuclear translocation | – | – | – | – | – | – | – | – | – | –
COc1cc(/C=C/C(=O)CC(=O)/C=C/c2ccc(O)c(OC)c2)ccc1O [CUR, curcumin, reference compound] | – | 29.1 ± 3.8 | – | – | significantly decreased | no significant effects | could similarly inhibit cell invasion | ~ 10% | – | – | – | – | – | –
COc1ccc(OC)c(/C=C2\CC/C(=C\c3ccc(O)c(OC)c3)C2=O)c1 [Da0324, (2E,5E)-2-(2,5-dimethoxybenzylidene)-5-(4-hydroxy-3-methoxybenzylidene)cyclopentanone] | – | 27.3 ± 8.2 | did not significantly increase | could inhibit the p65 nuclear translocation | less degraded than curcumin | No colonies were visible | obviously inhibited the invasion | – | significantly inhibit the phosphorylation of IKK and IκB-α | similarly inhibit the expression of p-IKK and p-IκB-α | the red fluorescence did not increase in the cell nuclei | ~30 | significantly higher than those of the curcumin-treated cells | significantly reduced caspase 3 and induced its cleavage
COc1cccc(/C=C/C(=O)/C=C/c2cccc(OC)c2OC)c1OC [Compound B19, (1E,4E)-1,5-bis(2,3-dimethoxyphenyl)penta-1,4-dien-3-one] | – | 3.7 ± 1.9 | – | – | – | – | – | – | – | – | – | – | – | –
